Activity calls are given as the source filed them. No cut-off for these calls is given here.
Experiments:
[1] = system: Trypanosoma brucei; assay: In vitro inhibitory concentration against mouse infected with Trypanosoma brucei rhodesiense (kETRI 243As-10-3); format: functional, organism-based
[2] = system: Mus musculus; assay: Ratio of number of cured to that of total after intraperitoneal administration (2.5 mg/kg) once a day for 3 days in mouse infected with Trypanosoma brucei (EATRO Lab 110); (1/3 of animals were cured); format: functional, organism-based
[3] = system: Mus musculus; assay: Ratio of number of cured to that of total after intraperitoneal administration (1.0 mg/kg) once a day for 3 days in mouse infected with Trypanosoma brucei (EATRO Lab 110);(0/3 of animals were cured); format: functional, organism-based
[4] = system: Mus musculus; assay: Ratio of number of cured to that of total after intraperitoneal administration (25 mg/kg) once a day for 3 days in mouse infected with Trypanosoma brucei (EATRO Lab 110); (3/3 of animals were cured); format: functional, organism-based
[5] = system: Trypanosoma brucei; assay: Mean survival dose (5.0 mg/kg) after intraperitoneal administration once a day for 3 days in mouse infected with Trypanosoma brucei (EATRO Lab 110); format: functional
In short: (§1)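 Female Swiss-Webster mice (20 g) infected ip with 2.5×10^5 trypanosomes from rat blood; treatment began 24 h later. Drug dissolved in distilled water, given ip once daily for 3 days, three mice per dose. Tail blood smears checked weekly. MSD is the mean survival of mice dying of infection, excluding cures. Cure means survival >30 days beyond the last control death with a clear smear.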

[6] = system: Trypanosoma brucei; assay: Mean survival dose (2.5 mg/kg) after intraperitoneal administration once a day for 3 days in mouse infected with Trypanosoma brucei (EATRO Lab 110); format: functional; in short: as §1
[7] = system: Nucleic Acid; assay: DNA binding affinity using poly(dA-dT).; format: nucleic-acid assay
In short: (§2)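 Thermal denaturation of calf thymus DNA or poly(dA-dT) at a 1:5 compound to base pair ratio. Binding affinity is reported as ΔTm, the shift in the midpoint (Tm) of the melting curve.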

[8] = system: Trypanosoma brucei; assay: In vitro inhibitory concentration against mice infected with Trypanosoma brucei pentamidine-sensitive strain (EATRO Lab 110).; format: functional, organism-based
[9] = system: Calf thymus DNA; assay: DNA binding affinity using calf thymus DNA.; format: nucleic-acid assay; conditions: Bos taurus; in short: as §2
[10] = system: Mus musculus; assay: Ratio of number of cured to that of total after intraperitoneal administration (10.0 mg/kg) once a day for 3 days in mouse infected with Trypanosoma brucei (EATRO Lab 110); (3/3 of animals were cured); format: functional, organism-based
[11] = system: Trypanosoma brucei; assay: Mean survival dose (1.0 mg/kg) after intraperitoneal administration once a day for 3 days in mouse infected with Trypanosoma brucei (EATRO Lab 110); format: functional; in short: as §1
[12] = system: Trypanosoma brucei; assay: In vitro inhibitory concentration against mice infected with Trypanosoma brucei rhodesiense (KETRI 243).; format: functional, organism-based
[13] = system: Mus musculus; assay: Ratio of number of cured to that of total after intraperitoneal administration (5.0 mg/kg) once a day for 3 days in mouse infected with Trypanosoma brucei (EATRO Lab 110); (2/3 of animals were cured); format: functional, organism-based
[14] = system: Trypanosoma brucei rhodesiense; assay: In vitro inhibitory concentration against mouse infected with Trypanosoma brucei rhodesiense (KETRI 269)
[15] = system: Mus musculus; assay: Ratio of number of cured to that of total after intraperitoneal administration (1.0 mg/kg) once a day for 3 days in mouse infected with Trypanosoma brucei (EATRO Lab 110); (0/3 of animals were cured); format: functional, organism-based
[16] = system: Mus musculus; assay: Ratio of number of cured to that of total after intraperitoneal administration (10.0 mg/kg) once a day for 3 days in mouse infected with Trypanosoma brucei (EATRO Lab 110); (1/3 of animals were cured); format: functional, organism-based
[17] = system: Mus musculus; assay: Ratio of number of cured to that of total after intraperitoneal administration (25 mg/kg) once a day for 3 days in mouse infected with Trypanosoma brucei (EATRO Lab 110);(3/3 of animals were cured); format: functional, organism-based
[18] = system: Trypanosoma brucei; assay: Mean survival dose (10.0 mg/kg) after intraperitoneal administration once a day for 3 days in mouse infected with Trypanosoma brucei (EATRO Lab 110); format: functional; in short: as §1
[19] = system: Mus musculus; assay: Ratio of number of cured to that of total after intraperitoneal administration (2.5 mg/kg) once a day for 3 days in mouse infected with Trypanosoma brucei (EATRO Lab 110); (0/3 of animals were cured); format: functional, organism-based
[20] = system: Mus musculus; assay: Ratio of number of cured to that of total after intraperitoneal administration (5.0 mg/kg) once a day for 3 days in mouse infected with Trypanosoma brucei (EATRO Lab 110); (0/3 of animals were cured); format: functional, organism-based
[21] = system: Mus musculus; assay: Ratio of number of cured to that of total after intraperitoneal administration (5.0 mg/kg) once a day for 3 days in mouse infected with Trypanosoma brucei (EATRO Lab 110); (3/3 of animals were cured); format: functional, organism-based
[22] = system: Mus musculus; assay: Ratio of number of cured to that of total after intraperitoneal administration (25 mg/kg) once a day for 3 days in mouse infected with Trypanosoma brucei (EATRO Lab 110); (0/3 of animals were cured); format: functional, organism-based
[23] = system: Trypanosoma brucei; assay: Mean survival dose (25.0 mg/kg) after intraperitoneal administration once a day for 3 days in mouse infected with Trypanosoma brucei (EATRO Lab 110); Compound was toxic.; format: functional; in short: as §1
[24] = system: Mus musculus; assay: Ratio of number of cured to that of total after intraperitoneal administration (2.5 mg/kg) once a day for 3 days in mouse infected with Trypanosoma brucei (EATRO Lab 110); (3/3 of animals were cured); format: functional, organism-based

| Compound | IC50 [1] [nM] | DNA binding [7] [°C] | IC50 [8] [nM] | DNA binding [9] [°C] | IC50 [12] [nM] | IC50 [14] [nM] | also measured |
| --- | --- | --- | --- | --- | --- | --- | --- |
| N=C(N)c1ccc(N2CCCN(c3ccc(C(=N)N)cc3)CC2)cc1 | 3.3 | 23.1 | 2.15 | 15 | 2.71 | 7.1 | Ratio [2]: Partially active; Ratio [3]: inactive; Ratio [4]: Active; MSD [5]: 12 days; MSD [6]: 16.5 days; Ratio [10]: Active; MSD [11]: 8.3 days; Ratio [13]: Partially active |
| c1cc(N2CCCN(c3ccc(C4=NCCN4)cc3)CC2)ccc1C1=NCCN1 | 23 | 24 | 27.5 | 15 | 52 | 155 | Ratio [15]: inactive; MSD [5]: 7.7 days; MSD [6]: 4.3 days; Ratio [16]: Partially active; Ratio [17]: Active; MSD [11]: 4.7 days; MSD [18]: 14 days; Ratio [19]: inactive; Ratio [20]: inactive |
| C(=C1CCN(Cc2ccc(C3=NCCN3)cc2)CC1)c1ccc(C2=NCCN2)cc1 | 90 | 19.4 | 540 | 17 | 465 | 265 | – |
| N=C(NC1CC1)c1ccc(N2CCCN(c3ccc(C(=N)NC4CC4)cc3)CC2)cc1 | 850 | 23.6 | 870 | 15.3 | 810 | – | – |
| c1cc(N2CCN(c3ccc(C4=NCCN4)cc3)CC2)ccc1C1=NCCN1 | 100 | 19.4 | 18.5 | 15 | 13.5 | 13 | Ratio [21]: Active; Ratio [15]: inactive; Ratio [22]: inactive; MSD [23]: 19.7 days; Ratio [10]: Active; MSD [11]: 10.3 days; Ratio [24]: Active |
| c1cc(C2=NCCN2)ccc1CC1CCN(c2ccc(C3=NCCN3)cc2)CC1 | 88 | 33.9 | 169 | 21 | 185 | 155 | – |
| C(=C1\CCCN(c2ccc(C3=NCCN3)cc2)C1)/c1ccc(C2=NCCN2)cc1 | 84 | 15.5 | 71 | 12 | 84 | 88 | – |

Second part, led by results:

| IC50 [1] [nM] | DNA binding [7] [°C] | IC50 [8] [nM] | DNA binding [9] [°C] | IC50 [12] [nM] | IC50 [14] [nM] | Compound | also measured |
| --- | --- | --- | --- | --- | --- | --- | --- |
| 5 | 20.6 | 0.8 | 11.1 | 3.1 | 3.2 | N=C(N)c1ccc(OCCCCCOc2ccc(C(=N)N)cc2)cc1 [PENTAMIDINE] | – |
| 810 | 9.6 | > 1000 | 6 | 440 | > 1000 | O=C(Nc1ccc(C2=NCCN2)cc1)C1C[C@H]1C(=O)Nc1ccc(C2=NCCN2)cc1 (stereo not given in full) | – |
| > 1000 | 7.4 | > 1000 | 4.1 | > 1000 | – | CC(C)(C)/N=C(\N)c1ccc(N2CCCN(c3ccc(/C(N)=N/C(C)(C)C)cc3)CC2)cc1 | – |
| > 1000 | 15.9 | > 1000 | 7.1 | > 1000 | > 1000 | N=C(N)c1ccc(NC(=O)c2cccc(C(=O)Nc3ccc(C(=N)N)cc3)n2)cc1 | – |
| 78 | 13.3 | 180 | 11.8 | 79 | – | CCCCNC(=N)c1ccc(N2CCCN(c3ccc(C(=N)NCCCC)cc3)CC2)cc1 | – |
| 79 | 14.1 | 86 | 9.9 | 85 | 15 | c1cc(C2=NCCN2)ccc1CC1CCCN(c2ccc(C3=NCCN3)cc2)C1 (stereo not given) | – |
| 125 | 20 | > 1000 | 13.8 | 900 | – | CC(C)/N=C(\N)c1ccc(N2CCCN(c3ccc(/C(N)=N/C(C)C)cc3)CC2)cc1 | – |
| 0.17 | 20.3 | 9.4 | 11.1 | 45 | 15.5 | N=C(N)c1ccc(OC[C@@H]2C[C@H]2COc2ccc(C(=N)N)cc2)cc1 | – |
| > 1000 | 14.7 | > 1000 | 11.1 | > 1000 | – | N=C(NCCO)c1ccc(N2CCCN(c3ccc(/C(N)=N/CCO)cc3)CC2)cc1 | – |

From ChEMBL document CHEMBL1136717, “Trypanocidal activity of conformationally restricted pentamidine congeners” (J Med Chem, 2003)
